Reference: ChEMBL document CHEMBL1122824, “Synthesis and biological properties of (carboxyalkyl)amino-substituted bicyclic lactam inhibitors of angiotensin converting enzyme” (J Med Chem, 1985)
Values joined by “and” are separate entries in the source; they are usually repeats but may differ in a detail not shown here. Identical values can stand only once. One block for each compound: values may come before it.

Key:
[1] = target: T1, Angiotensin-converting enzyme (Oryctolagus cuniculus, UniProt P12822); test: Inhibition of Angiotensin I converting enzyme
T1 sequence (P12822 whole entry): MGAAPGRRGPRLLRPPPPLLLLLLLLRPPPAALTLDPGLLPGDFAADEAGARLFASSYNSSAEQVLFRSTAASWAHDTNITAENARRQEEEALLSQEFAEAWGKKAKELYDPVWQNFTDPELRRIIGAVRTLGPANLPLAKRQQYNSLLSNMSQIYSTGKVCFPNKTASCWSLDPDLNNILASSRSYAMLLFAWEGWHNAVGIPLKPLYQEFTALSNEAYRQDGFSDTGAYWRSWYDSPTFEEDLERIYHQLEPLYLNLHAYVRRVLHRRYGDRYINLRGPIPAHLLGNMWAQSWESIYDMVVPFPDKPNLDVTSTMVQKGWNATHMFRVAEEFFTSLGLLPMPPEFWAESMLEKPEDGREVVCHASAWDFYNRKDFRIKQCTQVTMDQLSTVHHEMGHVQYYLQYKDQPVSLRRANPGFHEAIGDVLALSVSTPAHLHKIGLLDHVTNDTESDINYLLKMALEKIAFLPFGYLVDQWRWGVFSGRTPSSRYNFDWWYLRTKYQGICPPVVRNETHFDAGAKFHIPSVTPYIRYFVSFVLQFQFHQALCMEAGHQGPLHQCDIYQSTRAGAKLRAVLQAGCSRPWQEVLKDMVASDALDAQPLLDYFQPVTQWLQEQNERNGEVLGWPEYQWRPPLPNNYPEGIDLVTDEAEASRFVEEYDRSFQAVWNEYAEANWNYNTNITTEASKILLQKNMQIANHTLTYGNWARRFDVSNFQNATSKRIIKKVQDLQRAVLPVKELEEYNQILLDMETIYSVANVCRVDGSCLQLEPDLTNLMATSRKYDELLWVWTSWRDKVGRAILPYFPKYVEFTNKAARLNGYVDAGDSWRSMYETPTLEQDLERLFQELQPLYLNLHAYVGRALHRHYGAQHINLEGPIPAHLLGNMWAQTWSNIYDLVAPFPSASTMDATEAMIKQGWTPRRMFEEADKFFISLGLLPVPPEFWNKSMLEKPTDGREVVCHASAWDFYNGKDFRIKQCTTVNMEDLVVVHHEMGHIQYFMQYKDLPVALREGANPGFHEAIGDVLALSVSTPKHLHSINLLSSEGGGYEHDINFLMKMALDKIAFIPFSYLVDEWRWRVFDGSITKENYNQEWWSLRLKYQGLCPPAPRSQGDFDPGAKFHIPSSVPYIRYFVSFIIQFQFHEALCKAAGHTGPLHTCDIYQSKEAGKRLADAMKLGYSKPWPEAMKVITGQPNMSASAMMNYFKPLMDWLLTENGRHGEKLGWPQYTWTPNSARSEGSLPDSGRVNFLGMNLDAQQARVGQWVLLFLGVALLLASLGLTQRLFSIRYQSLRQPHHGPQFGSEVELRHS

Rattus norvegicus [2] = test: Effects of oral dosing (0.1 mg/kg) on systolic blood pressure in spontaneously hypertensive rats, day 3,at 2 hr; format: functional, Artery
Method in brief: (§1)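 Spontaneously hypertensive rats, 6 per group, were dosed orally once daily for 4 days at 0.1, 1.0 or 10 mg/kg. Systolic pressure was recorded before the first dose and at 2 and 24 h after each daily dose. Values are group mean ±SE with change from predose.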

Rattus norvegicus [3] = test: Effects of oral dosing (1 mg/kg) on systolic blood pressure in spontaneously hypertensive rats, day 4,at 24 hr; format: functional, Artery; method in brief: as §1
Rattus norvegicus [4] = test: Effects of oral dosing (10 mg/kg) on systolic blood pressure in spontaneously hypertensive rats, day 2,at 24 hr; format: functional, Artery; method in brief: as §1
Rattus norvegicus [5] = test: Effects of oral dosing (10 mg/kg) on systolic blood pressure in spontaneously hypertensive rats, day 2,at 2 hr; format: functional, Artery; method in brief: as §1
Rattus norvegicus [6] = test: Effects of oral dosing (0.1 mg/kg) on systolic blood pressure in spontaneously hypertensive rats, day 3,at 24 hr; format: functional, Artery; method in brief: as §1
Rattus norvegicus [7] = test: Effects of oral dosing (1 mg/kg) on systolic blood pressure in spontaneously hypertensive rats, day 2,at 24 hr; format: functional, Artery; method in brief: as §1
Rattus norvegicus [8] = test: Effects of oral dosing (10 mg/kg) on systolic blood pressure in spontaneously hypertensive rats, day 4,at 24 hr; format: functional, Artery; method in brief: as §1
Rattus norvegicus [9] = test: Effects of oral dosing (10 mg/kg) on systolic blood pressure in spontaneously hypertensive rats, day 3,at 2 hr; format: functional, Artery; method in brief: as §1
Rattus norvegicus [10] = test: Effects of oral dosing (10 mg/kg) on systolic blood pressure in spontaneously hypertensive rats, day 3,at 24 hr; format: functional, Artery; method in brief: as §1
Rattus norvegicus [11] = test: Effects of oral dosing (1 mg/kg) on systolic blood pressure in spontaneously hypertensive rats, day 4,at 2 hr; format: functional, Artery; method in brief: as §1
Rattus norvegicus [12] = test: Effects of oral dosing (0.1 mg/kg) on systolic blood pressure in spontaneously hypertensive rats, day 2,at 24 hr; format: functional, Artery; method in brief: as §1
Rattus norvegicus [13] = test: Effects of oral dosing (1 mg/kg) on systolic blood pressure in spontaneously hypertensive rats, day 1,at 2 hr; format: functional, Artery; method in brief: as §1
Rattus norvegicus [14] = test: Effects of oral dosing (1 mg/kg) on systolic blood pressure in spontaneously hypertensive rats, day 1,at 24 hr; format: functional, Artery; method in brief: as §1
Rattus norvegicus [15] = test: Effects of oral dosing (1 mg/kg) on systolic blood pressure in spontaneously hypertensive rats, day 2,at 2 hr; format: functional, Artery; method in brief: as §1
Rattus norvegicus [16] = organism: Rattus norvegicus; test: Predose systolic blood pressure in spontaneously hypertensive rats; format: functional, Artery; method in brief: as §1
Rattus norvegicus [17] = test: Effects of oral dosing (0.1 mg/kg) on systolic blood pressure in spontaneously hypertensive rats, day 1,at 24 hr; format: functional, Artery; method in brief: as §1
Rattus norvegicus [18] = test: Effects of oral dosing (10 mg/kg) on systolic blood pressure in spontaneously hypertensive rats, day 1,at 2 hr; format: functional, Artery; method in brief: as §1
Rattus norvegicus [19] = test: Effects of oral dosing (0.1 mg/kg) on systolic blood pressure in spontaneously hypertensive rats, day 4,at 2 hr; format: functional, Artery; method in brief: as §1
Rattus norvegicus [20] = test: Effects of oral dosing (10 mg/kg) on systolic blood pressure in spontaneously hypertensive rats, day 1,at 24 hr; format: functional, Artery; method in brief: as §1
Rattus norvegicus [21] = test: Effects of oral dosing (0.1 mg/kg) on systolic blood pressure in spontaneously hypertensive rats, day 2,at 2 hr; format: functional, Artery; method in brief: as §1
Rattus norvegicus [22] = test: Effects of oral dosing (0.1 mg/kg) on systolic blood pressure in spontaneously hypertensive rats, day 1,at 2 hr; format: functional, Artery; method in brief: as §1
Rattus norvegicus [23] = test: Effects of oral dosing (0.1 mg/kg) on systolic blood pressure in spontaneously hypertensive rats, day 4,at 24 hr; format: functional, Artery; method in brief: as §1
Rattus norvegicus [24] = test: Effects of oral dosing (1 mg/kg) on systolic blood pressure in spontaneously hypertensive rats, day 3,at 2 hr; format: functional, Artery; method in brief: as §1
Rattus norvegicus [25] = test: Effects of oral dosing (10 mg/kg) on systolic blood pressure in spontaneously hypertensive rats, day 4,at 2 hr; format: functional, Artery; method in brief: as §1
Rattus norvegicus [26] = test: Effects of oral dosing (1 mg/kg) on systolic blood pressure in spontaneously hypertensive rats, day 3,at 24 hr; format: functional, Artery; method in brief: as §1

- IC50 [1]: 4 nM
Structure (SMILES): O=C(O)CN1C(=O)[C@@H](N[C@@H](CCc2ccccc2)C(=O)O)CCCc2ccccc21

- IC50 [1]: 62 nM
Structure (SMILES): O=C(O)CN1C(=O)[C@H](N[C@@H](CCc2ccccc2)C(=O)O)CCCc2ccccc21

- IC50 [1]: 5100 nM
Structure (SMILES): O=C(O)CN1C(=O)[C@H](N[C@@H](CCc2ccccc2)C(=O)O)Cc2ccccc21

- IC50 [1]: 610 nM and 1200 nM
Structure (SMILES): O=C(O)CN1C(=O)[C@@H](N[C@@H](CCc2ccccc2)C(=O)O)Cc2ccccc21

Structure (SMILES): CCOC(=O)[C@H](CCc1ccccc1)N[C@@H](C)C(=O)N1CCC[C@H]1C(=O)O
- Systolic blood pressure (Rattus norvegicus [2]): 175.7 mmHg
- Systolic blood pressure (Rattus norvegicus [3]): 160.8 mmHg
- Systolic blood pressure (Rattus norvegicus [4]): 163 mmHg
- Systolic blood pressure (Rattus norvegicus [5]): 138.5 mmHg
- Systolic blood pressure (Rattus norvegicus [6]): 173.5 mmHg
- Systolic blood pressure (Rattus norvegicus [7]): 168.7 mmHg
- Systolic blood pressure (Rattus norvegicus [8]): 159.8 mmHg
- Systolic blood pressure (Rattus norvegicus [9]): 124.5 mmHg
- Systolic blood pressure (Rattus norvegicus [10]): 174 mmHg
- Systolic blood pressure (Rattus norvegicus [11]): 145 mmHg
- Systolic blood pressure (Rattus norvegicus [12]): 173.7 mmHg
- Systolic blood pressure (Rattus norvegicus [13]): 160 mmHg
- Systolic blood pressure (Rattus norvegicus [14]): 169.5 mmHg
- Systolic blood pressure (Rattus norvegicus [15]): 158.7 mmHg
- Systolic blood pressure (Rattus norvegicus [16]): 197.7 mmHg and 186.8 mmHg and 199 mmHg
- Systolic blood pressure (Rattus norvegicus [17]): 175.8 mmHg
- Systolic blood pressure (Rattus norvegicus [18]): 152.5 mmHg
- Systolic blood pressure (Rattus norvegicus [19]): 168 mmHg
- Systolic blood pressure (Rattus norvegicus [20]): 168.3 mmHg
- Systolic blood pressure (Rattus norvegicus [21]): 172 mmHg
- Systolic blood pressure (Rattus norvegicus [22]): 197.5 mmHg
- Systolic blood pressure (Rattus norvegicus [23]): 204 mmHg
- Systolic blood pressure (Rattus norvegicus [24]): 146.7 mmHg
- Systolic blood pressure (Rattus norvegicus [25]): 135.5 mmHg
- Systolic blood pressure (Rattus norvegicus [26]): 160 mmHg

- IC50 [1]: 2.8 nM
Structure (SMILES): O=C(O)CN1C(=O)[C@@H](N[C@@H](CCc2ccccc2)C(=O)O)CCc2ccccc21 (stereo in doubt; 4b)

- IC50 [1]: 5.2 nM
Structure (SMILES): O=C(O)CN1C(=O)[C@@H](N[C@@H](CCc2ccccc2)C(=O)O)CCc2ccccc21 (stereo in doubt; 4e)

- IC50 [1]: 58 nM
Structure (SMILES): O=C(O)CN1C(=O)[C@@H](N[C@@H](CCc2ccccc2)C(=O)O)CCc2ccccc21 (stereo in doubt; 4f)

Structure (SMILES): CCOC(=O)[C@H](CCc1ccccc1)N[C@H]1CCc2ccccc2N(CC(=O)O)C1=O.Cl [BENAZEPRIL HYDROCHLORIDE]
- Systolic blood pressure (Rattus norvegicus [2]): 176.2 mmHg
- Systolic blood pressure (Rattus norvegicus [3]): 180.2 mmHg
- Systolic blood pressure (Rattus norvegicus [4]): 147.3 mmHg
- Systolic blood pressure (Rattus norvegicus [5]): 146 mmHg
- Systolic blood pressure (Rattus norvegicus [6]): 172.4 mmHg
- Systolic blood pressure (Rattus norvegicus [7]): 168.7 mmHg
- Systolic blood pressure (Rattus norvegicus [8]): 150 mmHg
- Systolic blood pressure (Rattus norvegicus [9]): 131 mmHg
- Systolic blood pressure (Rattus norvegicus [10]): 150.2 mmHg
- Systolic blood pressure (Rattus norvegicus [11]): 171.3 mmHg
- Systolic blood pressure (Rattus norvegicus [12]): 169.8 mmHg
- Systolic blood pressure (Rattus norvegicus [13]): 185.7 mmHg
- Systolic blood pressure (Rattus norvegicus [14]): 185.8 mmHg
- Systolic blood pressure (Rattus norvegicus [15]): 182.8 mmHg
- Systolic blood pressure (Rattus norvegicus [16]): 193.6 mmHg and 200 mmHg and 198 mmHg
- Systolic blood pressure (Rattus norvegicus [17]): 186 mmHg
- Systolic blood pressure (Rattus norvegicus [18]): 162.2 mmHg
- Systolic blood pressure (Rattus norvegicus [19]): 182.8 mmHg
- Systolic blood pressure (Rattus norvegicus [20]): 167.5 mmHg
- Systolic blood pressure (Rattus norvegicus [21]): 195.8 mmHg
- Systolic blood pressure (Rattus norvegicus [22]): 193.8 mmHg
- Systolic blood pressure (Rattus norvegicus [23]): 176 mmHg
- Systolic blood pressure (Rattus norvegicus [24]): 166.5 mmHg
- Systolic blood pressure (Rattus norvegicus [25]): 130.8 mmHg
- Systolic blood pressure (Rattus norvegicus [26]): 177.3 mmHg
